Screening data (PubChem)
An excerpt weighted towards active compounds, which were near 3.4% of everything screened.
SIRT5 block: inhibitors of human sirtuin-5 desuccinylase; Q9NXA8; Purified SirT5, succinyl-peptide AMC, trypsin-coupled fluorescence; inhibition, % at 15 µM; 330,000 compounds, 1.1% hits; AID 652115; in the data active means inhibition above about 15%
Target sequence (Q9NXA8 whole entry, looked up): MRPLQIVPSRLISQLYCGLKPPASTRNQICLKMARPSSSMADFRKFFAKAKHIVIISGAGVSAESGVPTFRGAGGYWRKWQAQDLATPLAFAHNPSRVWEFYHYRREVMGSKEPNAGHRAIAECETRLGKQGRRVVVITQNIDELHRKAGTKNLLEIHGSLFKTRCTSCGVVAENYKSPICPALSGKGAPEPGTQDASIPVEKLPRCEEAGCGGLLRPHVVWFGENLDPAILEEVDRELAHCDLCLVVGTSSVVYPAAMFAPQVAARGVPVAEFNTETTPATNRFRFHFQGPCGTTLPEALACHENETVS
AF4-AF9 inh: blocks AF4 peptide binding to human AF9; AID 651704; 350,000 compounds, 0.47% hits; inhibition, % at 10 µM; AlphaScreen, biotin-AF4 peptide binding to FLAG-AF9;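 active means every replicate reaching a set inhibition limit, whatever the replicate mean, cut at about 25% in these data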;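 further: 0% = plate neutral control median and 100% = total signal loss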
E-selectin induc: E-selectin induction on HUVECs; P16581; HUVEC E-selectin immunofluorescence imaging; normalized: neutral wells 0, TNF-alpha wells 100; activation, % at 7.58 µM; 260,000 compounds, 0.37% hits; AID 686992;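 active means mean E-selectin-positive cell signal at least 10% of the positive control, reached in at least 60% of replicates, without over 20% cell loss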
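Assay system: HUVEC, human umbilical vein endothelial cells / Amount: 3,000 HUVEC/well / Controls: TNF-alpha positive control, DMSO neutral control / Compound dosing: single concentration / Medium: EGM-2 over gelatin coat / Evaluation: percent E-selectin-positive cells / Signal: immunofluorescence imaging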
ERAP1 HTS inh: ERAP1 (human) enzyme inhibition; Q9NZ08; recombinant ERAP1, Leu-AMC fluorescence, 60 min; inhibition, % at 10.7 µM; 340,000 compounds, 0.15% hits; AID 652197;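 active means mean replicate inhibition of at least 30%, or all replicates individually reaching that 30% level; inactive means mean below 30% and not every replicate reaching it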;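 further: 0% = neutral control wells and 100% = L-leucinethiol positive control wells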
rRNA inh HTS: selective bacterial rRNA inhibition in E. coli | E. coli WT GFP vs humanized-ribosome RFP mutants, fluorescence, 24 h; hits give low values; DMSO median 0, no signal -100 | GFP signal change (wild-type ribosome), % (test concentration not listed) | 350,000 compounds, 1.6% hits;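 active means significant combined selectivity score with lowered wild-type GFP, culture density cut under 30%, mutant RFP and density less affected; inactive means any of these conditions unmet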
S100A4 inh HTS: S100A4-myosin IIA interaction inhibition. inhibition, % at 10.7 µM. AID 652163. 360,000 compounds, 0.14% hits. P26447. S100A4/TAMRA-MyoIIA peptide fluorescence polarization;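 active means mean inhibition of at least 70% across replicates, with every replicate also reaching that level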
Target sequence (P26447 whole entry, looked up): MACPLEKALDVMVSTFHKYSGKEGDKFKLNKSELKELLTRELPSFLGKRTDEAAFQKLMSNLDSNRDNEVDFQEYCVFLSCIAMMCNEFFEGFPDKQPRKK
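Compound dosing: one dose per compound; test system: human S100A4 monomer with TAMRA-labelled myosin IIA peptide; probe or stimulus: TAMRA-labelled myosin IIA heavy-chain peptide probe, 5 nM; medium: HEPES buffer with Ca2+, pH 7.2; schedule: 5 min incubation before reading; benchmarks: neutral control DMSO, positive control TFP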
Starred values were filed as active, the others as inactive; x = no result shown; + = active, no number; ! = repeats disagree.

SMILES	SIRT5 block	AF4-AF9 inh	E-selectin induc	ERAP1 HTS inh	rRNA inh HTS	S100A4 inh HTS
Oc1c(C(c2ccccn2)N2CCC(Cc3ccccc3)CC2)cc(Cl)c2cccnc12 (centres undefined)	-2	45*	x	0	-49	4
O=C(NCc1ccccc1)c1ccc([N+](=O)[O-])cc1	x	-3	0	-3	-6	-5
COc1ccc(N2CCN(CC(=O)Nc3cccc(S(=O)(=O)N4CCOCC4)c3)CC2)cc1	15*	0	x	1	-3	0
C/C=C/c1ccc2c(c1)O[C@@H](CN(C)Cc1ccccc1F)[C@H](C)CN([C@@H](C)CO)S2(=O)=O	19*	9	0	-2	-4	11
O=C(NC(=S)NCCc1ccccc1)c1ccccc1F	-2	-16	x	-1	-31*	-1
COc1cccc(N2CCN(CC(=O)NC(C)c3ccccc3)CC2)c1 (centres undefined)	-2	-12	x	-2	7	0
N#CCCN1CCN(C(=S)c2ccc(-c3ccc(Cl)cc3)o2)CC1	1	x	x	4	-28*	-3
O=c1oc2ccccc2c(Cl)c1CN1CCCCC1	1	1	0	4	-19	-2
COc1cc(/C=C/C(=O)OCC(=O)NCCCc2ccccc2)cc(OC)c1OC	2	0	0	-1	-18*	-6
CCOc1cc(N2CCOCC2)c(OCC)cc1NC(C)C(=O)N1CCN(CC)CC1 (centres undefined)	15*	6	0	6	10	32
C[C@H]1CN(C)C(=O)c2cc([N+](=O)[O-])ccc2O[C@@H]1CN(C)C(=O)OC(C)(C)C	x	x	x	x	-2	x
C[C@@H]1CCCCO[C@H](CN(C)S(=O)(=O)c2cccs2)[C@@H](C)CN([C@H](C)CO)C(=O)c2cc(NC(=O)Nc3ccc4c(c3)OCO4)ccc2O1	-1	0	0	4	24	-5
C[C@@H]1CN([C@H](C)CO)C(=O)c2cccc(NC(=O)c3ccncc3)c2O[C@@H]1CN(C)S(=O)(=O)c1cccs1	9	-10	-8	0	7	-4
C[C@H](CO)N1C[C@H](C)[C@@H](CN(C)C(=O)Nc2cccc3ccccc23)OCCCC[C@H](C)Oc2ccc(NC(=O)c3ccncc3)cc2C1=O	6	-4	0	-5	2	4
Cc1ccccc1N1CCN(Cc2ccc(Br)o2)CC1	-2	6	x	2	-27*	-4
COc1cccc(/C=N/NC(=O)N/N=C/c2cccc(OC)c2O)c1O	2	3	0	-3	-31*	6
COc1ccc2cc(C(=O)C3CCCN(C(=O)c4csnn4)C3)ccc2c1 (centres undefined)	-10	2	x	1	-4	-5
N#C[C@@H]1N[C@@H](CO)[C@H]1c1ccc(-c2cccc(F)c2)cc1	-1	-3	0	-1	-2	-1
Cc1ccc(-c2nnn(CC(=O)N(Cc3ccco3)C(C(=O)NC(C)(C)C)c3ccc(C)o3)n2)o1 (centres undefined)	18*	10	x	2	-16	1
COc1ccccc1NC(=O)CSc1nnnn1Cc1ccccc1	-1	-6	x	-3	-29*	-4
O=C(NC1CC1)c1cccc2c1C(=O)c1ccc(N3CCC(N4CCCCC4)CC3)cc1S2(=O)=O	17*	4	1	2	4	-8
CNc1nc(N/N=C/c2ccc([N+](=O)[O-])cc2)nc(Nc2ccccc2)n1	0	8	7	0	-40*	-1
C[C@@H]1CN([C@H](C)CO)C(=O)Cc2cc(NC(=O)C3CC3)ccc2O[C@H]1CN(C)CC1CCCCC1	x	-1	0	4	2	-18
C=CCn1cccc(C(=O)Nc2ccc(C)c(C)c2)c1=O	-1	-1	0	0	-30*	-5
C[C@@H]1CCCCO[C@H](CN(C)C(=O)NC2CCCCC2)[C@H](C)CN([C@@H](C)CO)C(=O)c2cc(NS(=O)(=O)c3ccc(F)cc3)ccc2O1	9	-4	x	-2	-2	0
SMILES	SIRT5 block	AF4-AF9 inh	E-selectin induc	ERAP1 HTS inh	rRNA inh HTS	S100A4 inh HTS
COc1cccc(NC(=O)N2CC(=O)N3[C@H](CO)[C@H](c4ccc(C#CCC5CCCC5)cc4)[C@H]3C2)c1	22*	4	0	-1	-2	-11
CCOC(=O)C/C(=N\Nc1ncnc2ccccc12)c1ccccc1	2	-3	0	-4	-2	-6
CCCc1nc2ccccc2n1Cc1ccccc1OC	-2	1	-1	-2	-45*	6
CC(=O)[C@@]1(O)Cc2c(O)c3c(c(O)c2[C@H](O[C@H]2C[C@H](N)[C@H](O)[C@H](C)O2)C1)C(=O)c1ccccc1C3=O	-3	25*	3	x	73	+
NS(=O)(=O)c1cccc(NC(=O)CSc2nnc(-c3ccccc3F)n2C2CC2)c1	-4	-1	-1	x	-29*	0
O=C(O)c1ccc(-c2noc(-c3cccc(Cl)c3)n2)cc1	3	1	1	3	-23*	-3
COc1cc(OC)cc(C(=O)N2CCCC(Nc3ccc(F)cc3)C2)c1 (centres undefined)	-3	2	0	1	-12	-7
C[C@@H]1CCCCO[C@H](CN(C)C(=O)CCC(F)(F)F)[C@H](C)CN([C@@H](C)CO)C(=O)c2cc(NS(=O)(=O)c3ccc(Cl)cc3)ccc2O1	17*!	-3	1	-1	1	-5
COc1ccc(NC(=O)Nc2ccc3c(c2)C(=O)N([C@H](C)CO)C[C@@H](C)[C@@H](CN(C)CC2CCCCC2)O3)cc1	1	3	-13	-4	1	19
COc1ccc2c3c(n(C)c2c1)[C@@H](CO)N(C(=O)C1CCOCC1)CC31CCN(C(=O)Nc2cccc(F)c2)CC1	3	6	0	2	-3	18
CNC(=O)C[C@@H]1CC[C@H]2[C@H](COc3ccc(NC(=O)C(C)C)cc3C(=O)N2C)O1	x	x	0	x	4	x
COc1ccc(CCNC(=O)c2cc(CC(C)C)on2)cc1OC	15*	-3	1	20	-2	-2
CO[C@H]1CN(C)C(=O)c2ccc(NC(=O)C3CCCC3)cc2OC[C@@H](C)N(CC2CC2)C[C@H]1C	2	-1	0	4	4	11
COC(=O)c1c(-c2ccc(OC)cc2)oc2ccc(-c3cc(OC)c(OC)c(OC)c3)cc12	23*	-4	1	-5	9	0
COc1cc(/C=N/O)ccc1OCc1ccc(Cl)cc1	1	-1	x	1	-20	-17
C/C=C/c1ccc2c(c1)O[C@H](CN(C)Cc1cccc(F)c1)[C@H](C)CN([C@@H](C)CO)S2(=O)=O	19*	11	-1	4	-31	-3
Cc1csc2c(N3CCN(C(=S)Nc4ccc(C(F)(F)F)cc4)CC3)ncnc12	1	3	x	4	-32*	4
C[C@H]1CN([C@@H](C)CO)C(=O)c2cc(NC(=O)CCCN(C)C)ccc2O[C@@H]1CN(C)C	1	-3	0	2	3	-7
C[C@@H]1CN([C@@H](C)CO)C(=O)c2cccc(NC(=O)Nc3cccc4ccccc34)c2O[C@H]1CN(C)S(=O)(=O)c1cn(C)cn1	x	x	0	x	2	x
O=C(N[C@@H]1CC[C@H](CC(=O)N2CCCCC2)O[C@@H]1CO)c1cccc(F)c1	-4	-2	1	-4	2	-36
